Source: ChEMBL document CHEMBL4665858, “New BODIPYs for photodynamic therapy (PDT): Synthesis and activity on human cancer cell lines” (Bioorg Med Chem, 2020)
The source made the active and inactive calls. The calls are words filed in the database; no cut-off is given here.

Assays:
SK-OV-3 [1] = assay: (§1) Antimigratory activity against human SK-OV-3 cells assessed as open scratch wound at 2.5 nM preincubated for 24 hrs followed by irradiated with green LED for 2 hrs then incubated in dark for 24 hrs in drug free medium by scratch wound healing based microscopic analysis (reference value: 8.68 +/- 0.58%); format: functional
SK-OV-3 [2] = assay: Antimigratory activity against human SK-OV-3 cells assessed as open scratch wound at 2.5 nM incubated for 24 hrs by scratch wound healing based microscopic analysis; format: functional, cell-based
SK-OV-3 [3] = assay: Induction of cell cycle arrest in human SK-OV-3 cells assessed as cell cycle distribution at antiproliferative IC50 preincubated for 24 hrs followed by irradiated with green LED for 2 hrs then incubated in dark for 24 hrs in drug free medium by PI staining based flow cytometric analysis; format: functional
Outline: (§2)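 DNA content measured by PI flow cytometry (575 nm) in linear mode to give cell-cycle phase distribution. Untreated controls; 3 independent experiments.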

MCF7 [4] = assay: Induction of apoptosis in human MCF7 cells assessed as increase in apoptotic incubated for 24 hrs by PI staining based flow cytometric analysis; format: functional, cell-based
MCF7 [5] = assay: Induction of apoptosis in human MCF7 cells assessed as increase in apoptotic cells at antiproliferative IC50 preincubated for 24 hrs followed by irradiated with green LED for 2 hrs then incubated in dark for 24 hrs in drug free medium by PI staining based flow cytometric analysis; format: functional, cell-based
Outline: (§3)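 PI-stained cells analyzed by flow cytometry (575 nm); apoptotic fraction taken from the sub-G1 peak in log-mode histograms. Untreated controls; 3–5 independent experiments.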

SK-OV-3 [6] = assay: Induction of apoptosis in human SK-OV-3 cells assessed as increase in apoptotic cells at antiproliferative IC50 preincubated for 24 hrs followed by irradiated with green LED for 2 hrs then incubated in dark for 24 hrs in drug free medium by PI staining based flow cytometric analysis; format: functional, cell-based; outline: as §3
HCT-116 [7] = assay: Antiproliferative activity against human HCT116 cells assessed as reduction in cell viability preincubated for 24 hrs followed by irradiated with green LED for 2 hrs then incubated in dark for 24 hrs in drug free medium by MTT assay; format: functional, cell-based; conditions: HCT-116, light or radiation study
Outline: (§4)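 HCT116 and SKOV3 grown in DMEM, MCF7 in RPMI1640, all with 10% FBS. Cells attached 24 h, then exposed 24 h to BODIPY (0.1–200 nM) at 37 °C. Medium replaced by PBS and cells irradiated 2 h with green LED, then held 24 h in the dark in drug-free medium. MTT (2 mg/mL) added for 3 h; DMSO-dissolved formazan read by absorbance. IC50 from dose-response curves; 3–5 independent experiments.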

[8] = Drug uptake in human HCT116 cells assessed as intracellular accumulation at 10 uM incubated for 24 hrs spectrophotometric analysis; format: ADME, cell-based; conditions: hct-116, 24 h
Outline: (§5)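 Cells (3 × 10^6 per 75 cm² flask) grown 48 h, then exposed 24 h to BODIPY at 10 µM. Cells trypsinized and lysed in 0.1 M NaOH/1% SDS (5 × 10^6 cells/mL). Absorbance read at λmax; intracellular amount taken from a calibration curve prepared in SDS-lysed cells. 3–5 independent experiments.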

SK-OV-3 [9] = assay: Induction of ROS generation in human SK-OV-3 cells at antiproliferative IC50 preincubated for 24 hrs followed by irradiated with green LED for 2 hrs measured at the end of irradiation in drug free medium by DCFH-DA dye based flow cytometry relative to control
HCT-116 [10] = assay: Induction of apoptosis in human HCT116 cells assessed as increase in apoptotic incubated for 24 hrs by PI staining based flow cytometric analysis; format: functional, cell-based
MCF7 [11] = assay: Induction of ROS generation in human MCF7 cells at antiproliferative IC50 preincubated for 24 hrs followed by irradiated with green LED for 2 hrs then incubated in dark for 24 hrs in drug free medium by DCFH-DA dye based flow cytometry relative to control; format: functional, cell-based
MCF7 [12] = assay: Antiproliferative activity against human MCF7 cells assessed as reduction in cell viability preincubated for 24 hrs followed by irradiated with green LED for 2 hrs then incubated in dark for 24 hrs in drug free medium by MTT assay; format: functional, cell-based; conditions: MCF7, light or radiation study; outline: as §4
SK-OV-3 [13] = assay: Antiproliferative activity against human SK-OV-3 cells assessed as reduction in cell viability preincubated for 24 hrs followed by irradiated with green LED for 2 hrs then incubated in dark for 24 hrs in drug free medium by MTT assay; format: functional, cell-based; conditions: SK-OV-3, light or radiation study; outline: as §4
HCT-116 [14] = assay: Induction of cell cycle arrest in human HCT116 cells assessed as accumulation at G1 phase at antiproliferative IC50 preincubated for 24 hrs followed by irradiated with green LED for 2 hrs then incubated in dark for 24 hrs in drug free medium by PI staining based flow cytometric analysis; format: functional; outline: as §2
SK-OV-3 [15] = assay: Antimigratory activity against human SK-OV-3 cells assessed as open scratch wound at 2.5 nM preincubated for 24 hrs followed by irradiated with green LED for 2 hrs measured immediately in drug free medium by scratch wound healing based microscopic analysis (Rvb 38.27 +/- 3.02%); format: functional
MCF7 [16] = assay: Induction of apoptosis in human MCF7 cells assessed as increase in necrotic cells at antiproliferative IC50 preincubated for 24 hrs followed by irradiated with green LED for 2 hrs then incubated in dark for 24 hrs in drug free medium by PI staining based flow cytometric analysis; format: functional, cell-based; outline: as §3
SK-OV-3 [17] = assay: Antimigratory activity against human SK-OV-3 cells assessed as open scratch wound at 0.75 nM incubated for 24 hrs by scratch wound healing based microscopic analysis; format: functional, cell-based
MCF7 [18] = assay: Induction of cell cycle arrest in human MCF7 cells assessed as cell cycle distribution at antiproliferative IC50 preincubated for 24 hrs followed by irradiated with green LED for 2 hrs then incubated in dark for 24 hrs in drug free medium by PI staining based flow cytometric analysis; format: functional; outline: as §2
SK-OV-3 [19] = assay: Induction of cell cycle arrest in human SK-OV-3 cells assessed as cell cycle distribution at antiproliferative IC50 incubated for 24 hrs by PI staining based flow cytometric analysis; format: functional
HCT-116 [20] = assay: Induction of cell cycle arrest in human HCT116 cells assessed as cell cycle distribution at antiproliferative IC50 incubated for 24 hrs by PI staining based flow cytometric analysis; format: functional
[21] = Drug uptake in human SK-OV-3 cells assessed as intracellular accumulation at 10 uM incubated for 24 hrs spectrophotometric analysis; format: ADME, cell-based; conditions: sk-ov-3, 24 h; outline: as §5
MCF7 [22] = assay: Induction of cell cycle arrest in human MCF7 cells assessed as accumulation at G1 phase at antiproliferative IC50 preincubated for 24 hrs followed by irradiated with green LED for 2 hrs then incubated in dark for 24 hrs in drug free medium by PI staining based flow cytometric analysis; format: functional; outline: as §2
SK-OV-3 [23] = assay: Induction of apoptosis in human SK-OV-3 cells assessed as increase in apoptotic incubated for 24 hrs by PI staining based flow cytometric analysis; format: functional, cell-based
[24] = Drug uptake in human MCF7 cells assessed as intracellular accumulation at 10 uM incubated for 24 hrs spectrophotometric analysis; format: ADME, cell-based; conditions: mcf7, 24 h; outline: as §5
MCF7 [25] = assay: Induction of cell cycle arrest in human MCF7 cells assessed as cell cycle distribution at antiproliferative IC50 incubated for 24 hrs by PI staining based flow cytometric analysis; format: functional
HCT-116 [26] = assay: Induction of ROS generation in human HCT116 cells at antiproliferative IC50 preincubated for 24 hrs followed by irradiated with green LED for 2 hrs then incubated in dark for 24 hrs in drug free medium by DCFH-DA dye based flow cytometry relative to control; format: functional, cell-based
HCT-116 [27] = assay: Induction of cell cycle arrest in human HCT116 cells assessed as cell cycle distribution at antiproliferative IC50 preincubated for 24 hrs followed by irradiated with green LED for 2 hrs then incubated in dark for 24 hrs in drug free medium by PI staining based flow cytometric analysis; format: functional; outline: as §2
SK-OV-3 [28] = assay: Induction of apoptosis in human SK-OV-3 cells assessed as increase in necrotic cells at antiproliferative IC50 preincubated for 24 hrs followed by irradiated with green LED for 2 hrs then incubated in dark for 24 hrs in drug free medium by PI staining based flow cytometric analysis; format: functional, cell-based; outline: as §3
SK-OV-3 [29] = assay: Induction of cell cycle arrest in human SK-OV-3 cells assessed as accumulation at G1 phase at antiproliferative IC50 preincubated for 24 hrs followed by irradiated with green LED for 2 hrs then incubated in dark for 24 hrs in drug free medium by PI staining based flow cytometric analysis; format: functional; outline: as §2
SK-OV-3 [30] = assay: Antimigratory activity against human SK-OV-3 cells assessed as open scratch wound at 0.75 nM preincubated for 24 hrs followed by irradiated with green LED for 2 hrs measured immediately in drug free medium by scratch wound healing based microscopic analysis (Rvb 38.27 +/- 3.02%); format: functional
SK-OV-3 [31] = assay: as §1, with “0.75” for “2.5”; format: functional

SMILES	Activity (SK-OV-3 [2])	Activity (SK-OV-3 [3])	Activity (MCF7 [4])	Activity (MCF7 [5])	Activity (SK-OV-3 [6])	IC50 (HCT-116 [7])	Drug uptake [8]	Activity (SK-OV-3 [9])	Activity (HCT-116 [10])	Activity (MCF7 [11])	IC50 (MCF7 [12])	IC50 (SK-OV-3 [13])	Activity (HCT-116 [14])	Activity (MCF7 [16])	Activity (SK-OV-3 [17])	Activity (MCF7 [18])	Activity (SK-OV-3 [19])	Activity (HCT-116 [20])	Drug uptake [21]	Activity (MCF7 [22])	also measured
CC1=C(I)C(C)=[N+]2C1=C(c1ccc(OCCCCCCCCBr)cc1)c1c(C)c(I)c(C)n1[B-]2(F)F	inactive	inactive	inactive	Active	Active	11.7 nM	Active	Active	inactive	inactive	23.1 nM	15.6 nM	inactive	Active	inactive	inactive	inactive	inactive	Active	inactive	Activity (SK-OV-3 [1]): 13.53%; Activity (SK-OV-3 [15]): 37.71%; Activity (SK-OV-3 [23]): inactive; Drug uptake [24]: Active; Activity (MCF7 [25]): inactive; Activity (HCT-116 [26]): inactive; Activity (HCT-116 [27]): inactive; Activity (SK-OV-3 [28]): Active
CC1=C(I)C(C)=[N+]2C1=C(c1ccc(OCCCCBr)cc1)c1c(C)c(I)c(C)n1[B-]2(F)F	inactive	inactive	inactive	Active	Active	2 nM	Active	Active	inactive	inactive	6.88 nM	3.56 nM	inactive	Active	inactive	inactive	inactive	inactive	Active	inactive	Activity (SK-OV-3 [29]): inactive; Activity (SK-OV-3 [30]): 35.19%; Activity (SK-OV-3 [23]): inactive; Activity (SK-OV-3 [31]): 24.81%; Drug uptake [24]: Active; Activity (MCF7 [25]): inactive; Activity (HCT-116 [26]): inactive; Activity (HCT-116 [27]): inactive; Activity (SK-OV-3 [28]): Active
